# Screens deposited in PubChem by several laboratories.
# UBC13 polyUb: inhibitors of human UBC13 polyubiquitin chain formation. inhibition, % at 20 µM. AID 485273. 330,000 compounds, 0.47% hits. TR-FRET; in the data active = inhibition above about 45%, passing the limit was not always enough
# Target sequence (P61088 whole entry, looked up): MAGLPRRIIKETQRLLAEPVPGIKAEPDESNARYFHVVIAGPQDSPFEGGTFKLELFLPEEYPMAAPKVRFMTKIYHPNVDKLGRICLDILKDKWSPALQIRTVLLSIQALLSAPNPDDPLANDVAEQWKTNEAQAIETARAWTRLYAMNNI
# RBBP9 inhibitor: inhibitors of human serine hydrolase RBBP9 | inhibition, % at 7.94 µM | AID 1515 | recombinant RBBP9, FP-Rh probe fluorescence polarization | O75884 | 220,000 compounds, 0.2% hits;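 active = inhibition above the campaign mean of all tested compounds plus 3 SD, cut at about 14% in these data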;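 note: plate controls were DMSO wells with RBBP9 for no effect and wells lacking RBBP9 protein for full effect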
#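 Measured by: FP readout at 525/598 nm; material: recombinant human RBBP9; also added: Serine-hydrolase probe FP-Rh, 375 nM pre-mixing; medium: Tris buffer pH 8.0, NaCl, Pluronic; replication: one well per compound; doses: one concentration, 7.94 µM nominal, 0.794% DMSO; timing: preincubation 30 min plus labeling 45 min at 25 °C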
# Rin1-Abl PPI inh: human Rin1-Abl interaction inhibition | P00519+Q13671 | inhibition, % at 7.35 µM | TR-FRET Rin1/Abl binding, biochemical | 360,000 compounds, 0.4% hits; in the data active = inhibition above about 5%, passing the limit was not always enough
# PREPL inh: human PREPL enzyme inhibition; Q4J6C6; recombinant PREPL, fluorescence polarization activity-based probe; inhibition, % at 5.96 µM; 320,000 compounds, 0.68% hits; in the data active = inhibition above about 43%;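 note: 0% = enzyme with DMSO and 100% = wells lacking enzyme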
# ALR inh: blocks human ALR sulfhydryl oxidase activity. P55789. purified ALR, DTT oxidation, H2O2 HRP-luminol luminescence. inhibition, % (no concentration beside the values). 290,000 compounds, 3.8% hits. AID 485317;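 active = mean replicate inhibition above about 79%, with every replicate also reaching it, limit read from the data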
# Target sequence (P55789 whole entry, looked up): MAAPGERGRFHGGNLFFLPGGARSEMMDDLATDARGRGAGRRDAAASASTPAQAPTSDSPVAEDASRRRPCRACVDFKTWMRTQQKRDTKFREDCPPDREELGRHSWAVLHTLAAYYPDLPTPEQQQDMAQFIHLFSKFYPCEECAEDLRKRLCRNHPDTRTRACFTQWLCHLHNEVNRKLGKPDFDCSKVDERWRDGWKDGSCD
# UBC9 SUMO inh: inhibitors of human SUMOylation (UBC9); P63279; HTRF SUMOylation assay, SAE1/SAE2 + UBC9, in vitro; inhibition, % at 35 µM; 290,000 compounds, 0.36% hits; AID 2006; in the data active = inhibition above about 50%, passing the limit was not always enough
# Target sequence (P63279 whole entry, looked up): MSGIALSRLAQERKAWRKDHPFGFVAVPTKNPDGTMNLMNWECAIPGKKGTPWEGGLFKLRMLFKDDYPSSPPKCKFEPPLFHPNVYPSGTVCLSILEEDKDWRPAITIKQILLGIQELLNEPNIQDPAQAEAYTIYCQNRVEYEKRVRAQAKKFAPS
# * marks the source's active call; other numbers are inactive results; ? = inconclusive; . = no result given. Shown are actives, neighbours in structure and some others; about 4.3% of the full set was active somewhere.
SMILES,UBC13 polyUb,RBBP9 inhibitor,Rin1-Abl PPI inh,PREPL inh,ALR inh,UBC9 SUMO inh
CCOc1ccc(C(C)=O)cc1CSC(=N)N,0,-5,2,1,69,17
CCOc1ccc(/C=N/Nc2nc(=O)[nH]nc2C)cc1OC,-8,-2,-4,-44,0,6
CC(C)c1cc(=O)oc2c3c4c(cc12)CCCN4CCC3,-5,2,-8,34,-11,32
Cc1nc(NC(=O)CSc2ccc(-c3nc4ccccc4[nH]3)cn2)sc1C,-1,-6,-8,-9,99*,-7
O=C(CN(C(=O)CCC(=O)Nc1nccs1)c1cccc(F)c1)NCc1ccccc1,3,.,0,-9,0,12
CCN(Cc1ccc(OC)c(F)c1)C(=O)C1CCCO1 (centres undefined),-2,.,0,-3,-3,1
CC(=O)Nc1ccc(S(=O)(=O)NCCc2cn3nc(C)c(C)nc3n2)cc1,18,.,4,6,-19,23
COc1cccc(C(=O)N2CCC(C(=O)NCc3ccc(C)cc3)CC2)c1,-2,.,2,12,-5,-8
CC(=O)NCCCc1nc2ccccc2n1Cc1c(F)cccc1Cl,-3,2,0,-22,.,10
N#C/C(=C\c1cccnc1)c1nc2c(s1)CCCC2,4,4,0,14,98*,10
COc1cccc(NC(=O)CN2CCN(c3ccc(F)cc3)CC2)c1,0,-6,0,19,97*,1
N#Cc1ccc(CSc2nnc(NC(=O)c3ccc(=O)[nH]c3)s2)cc1,13,-12,-1,8,92*,1
Cn1c(NCc2cccnc2)nc2cc(-c3ccc(C(=O)N4CCOCC4)cc3)sc2c1=O,.,.,-10,.,.,.
O=C(Nc1ccc2c(c1)CCC2)Nc1ccc(F)cc1F,-5,.,2,6,-2,-6
O=C(CC1Nc2ccccc2NC1=O)Nc1cc(Cl)cc(Cl)c1 (centres undefined),1,-8,3,0,-1,-7
CCN(CC)c1ccc(NC(=O)c2cncc(Br)c2)cc1,-3,-2,1,8,99*,-9
CN(C)c1ccc(NC(=O)c2ccc(N3CCOCC3)nc2)cc1,-11,.,-4,38,100*,-2
Cc1ccc(C(=O)Nc2ccccc2N2CCCC2)cc1S(=O)(=O)N1CCOCC1,10,.,4,10,98*,.
Cc1ccc(-c2nc(C)sc2CC(=O)Nc2nnc(C)s2)cc1,-7,-7,1,11,98*,8
CNC(=O)c1sc(N2N=C3/C(=C\c4ccccc4)CCCC3C2c2ccccc2)nc1C (centres undefined),.,.,3,.,.,.
NNC(=O)/C=C/c1ccc(Cl)cc1Cl,7,0,0,5,98*,-1
CN(C(=O)c1cccc(NC(=O)Cc2ccc(NC(=O)C3CCN(C(=O)c4ccccc4)CC3)cc2)c1)C1CCC1,.,.,1,.,.,.
Nc1ccc(N2CCN(c3ccccc3)CC2)c(F)c1,10,-10,1,7,79*,8
CCCCNC(=S)Nc1ccc(SC(F)F)cc1,-4,-9,2,3,98*,-15
CCN(CC(=O)NC(=O)NC1CCCC1)Cc1ccccc1,5,.,1,-8,-10,.
SMILES,UBC13 polyUb,RBBP9 inhibitor,Rin1-Abl PPI inh,PREPL inh,ALR inh,UBC9 SUMO inh
Cc1ccc(C(=O)Nc2cccc([N+](=O)[O-])c2)cc1S(=O)(=O)Nc1ccc(C(=O)O)cc1,7,6,5,3,82*,-13
Cc1c(O)nc(SCC(=O)Nc2nccs2)n(-c2ccccc2F)c1=O,10,.,-2,.,99*,-5
COCCn1nnnc1SCC(=O)NCc1ccc2c(c1)OCO2,-8,1,1,-3,96*,5
COc1ccc(Cl)cc1CSc1n[nH]c(C)n1,4,-5,0,0,6,19
Cc1cc(C)n(CCc2nc(-c3ccco3)cs2)n1,7,3,-2,6,99*,14
CCOC(=O)c1ccc(NC(=O)CSc2nnc(C)n2-c2ccccc2)cc1,45,-5,2,-10,-7,-18
O=c1cc2oc3cc(O)c(O)cc3c(-c3ccccc3[N+](=O)[O-])c-2cc1O,-27,.,65*,9,4,?
COc1ccc(S(=O)(=O)Cc2ccc(C(=O)N3CCN(Cc4ccccc4)CC3)o2)cc1,6,1,5,10,?,14
CCOC(=O)Nc1ccc2c(c1)N(CCCN(C)C)c1ccccc1CC2,16,.,3,25,99*,9
N#Cc1ccc(-c2ccc(OCC(=O)NN=Cc3ccncc3)cc2)cc1,-5,.,-2,14,-4,.
Cc1cc(C)c(C(=O)COC(=O)c2cccc(S(=O)(=O)N3CCOCC3)c2)cc1C,.,.,0,.,.,.
CC(C)(C)c1nnc(SCC(=O)Nc2ccc(N3CCCCC3)cc2)n1N,6,.,2,5,99*,.
Cc1ccc(CSc2n[nH]c(N)n2)cc1,-4,1,3,9,0,4
NS(=O)(=O)c1ccc(NNC(=O)c2ccc(Br)o2)c([N+](=O)[O-])c1,-88,.,-1,15,86*,.
O=C(ONc1ccc(N=NC(=O)c2ccccc2O)cc1)c1ccccc1,-188,-3,3,10,98*,2
CCCNC(=O)C1(C)CCCN(Cc2ccc(Cl)cc2)C1 (centres undefined),.,.,-2,.,.,.
Cc1cc(NN)nc(Cc2ccccc2)n1,5,.,1,-7,81*,5
Cc1ccc(NC(=S)NNC(=O)CSc2nnc(-c3ccc(Cl)cc3)n2C2CCCCC2)cc1,-17,-7,-2,24,15,-91
CCSc1nnc(NC(=O)C2CSC3(C)CCC(=O)N23)s1 (centres undefined),4,.,0,6,.,.
COCCN(CCOC)S(=O)(=O)c1ccc(NC(=O)c2cnccn2)cc1,-6,.,-2,10,-14,-9
NC(=O)c1cc(Br)cc(C2CCCCC2)c1O,15,-10,-1,0,92*,-9
COC(=O)CSc1[nH]c(=O)cc(C)c1C#N,-10,0,0,-6,-16,1
Cc1cccc(CN2C(=O)/C(=C\c3ccc(C(=O)NCCCN4CCN(C)CC4)cc3)Oc3ccccc32)c1,68*,.,-7,-90,-4,23
COC(=O)c1ccc(NC(=O)CN2CCN(c3ccccc3)CC2)cc1,7,-3,0,-13,92*,3
Cc1ccn2cc(-c3ccc(O)c(O)c3)nc2c1,9,.,6,5,99*,12
CCOC(=O)C1=CCN(S(=O)(=O)c2ccc(C)cc2)[C@H]1c1ccccc1Cl,.,.,1,.,.,.
O=C(Nc1nccs1)c1ccc2ccccc2c1,-1,.,1,-68,0,-7
